The record followed here is ChEMBL document CHEMBL1132841, “Optimization of a somatostatin mimetic via constrained amino acid and backbone incorporation” (Bioorg Med Chem Lett, 2000).

In assay [1] the target is T1, Somatostatin receptor type 1 (Homo sapiens, UniProt P30872). Kind of assay: Inhibition of somatostatin binding to sst1 receptor at 1 uM in radioligand binding assay ([125I]Tyr11-SRIF) in membranes from CHO-K1 cells. The assay is classed as cell membranes. A digest of the protocol: (§1)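 Competitive binding against [125I]-Tyr11-SRIF on membranes from CHO-K1 cells expressing human sst1–sst5, with each test compound at a single concentration. Nonspecific binding was defined with unlabelled SRIF. Incubations were stopped by rapid filtration through 0.5% PEI-soaked glass-fibre filters, then three washes in 50 mM Tris-HCl pH 7.4 with 5 mg/mL BSA. Filter radioactivity was gamma counted.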
T1 sequence (P30872 whole entry): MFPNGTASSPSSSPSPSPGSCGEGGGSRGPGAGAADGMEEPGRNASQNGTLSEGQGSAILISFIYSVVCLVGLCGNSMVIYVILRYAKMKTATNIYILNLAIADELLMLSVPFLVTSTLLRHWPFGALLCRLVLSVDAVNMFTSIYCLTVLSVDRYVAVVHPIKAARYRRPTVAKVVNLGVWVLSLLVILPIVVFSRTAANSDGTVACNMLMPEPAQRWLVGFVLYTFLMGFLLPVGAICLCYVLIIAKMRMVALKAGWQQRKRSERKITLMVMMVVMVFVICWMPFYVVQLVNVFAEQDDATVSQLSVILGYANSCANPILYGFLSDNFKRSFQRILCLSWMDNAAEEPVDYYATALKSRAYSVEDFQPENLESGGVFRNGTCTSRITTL

Assay [2] concerns the target T2, Somatostatin receptor type 2 (Homo sapiens, UniProt P30874). Kind of assay: Inhibition of somatostatin binding to sst2 receptor at 1 uM in radioligand binding assay ([125I]Tyr11-SRIF) in membranes from CHO-K1 cells. The assay is classed as cell membranes. A digest of the protocol:
as §1

The target of assay [3] is T3, Somatostatin receptor type 4 (Homo sapiens, UniProt P31391). Description: Inhibition of somatostatin binding to sst4 receptor at 1 uM in radioligand binding assay ([125I]Tyr11-SRIF) in membranes from CHO-K1 cells. It counts as cell membranes. A digest of the protocol: as §1
T3 sequence (P31391 whole entry): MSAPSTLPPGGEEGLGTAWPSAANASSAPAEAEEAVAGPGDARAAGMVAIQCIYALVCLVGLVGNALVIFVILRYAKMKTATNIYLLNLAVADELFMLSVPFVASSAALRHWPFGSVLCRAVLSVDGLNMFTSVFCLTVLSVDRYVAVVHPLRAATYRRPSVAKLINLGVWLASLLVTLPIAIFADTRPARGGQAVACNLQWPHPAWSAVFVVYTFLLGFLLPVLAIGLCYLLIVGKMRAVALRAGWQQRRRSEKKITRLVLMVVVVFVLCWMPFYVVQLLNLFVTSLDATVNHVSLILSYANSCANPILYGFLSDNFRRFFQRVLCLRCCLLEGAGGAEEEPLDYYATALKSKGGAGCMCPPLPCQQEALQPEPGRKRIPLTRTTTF
For assay [4], the target named is T4, Somatostatin receptor type 5 (Homo sapiens, UniProt P35346). Description: Inhibition of somatostatin binding to sst5 receptor at 1 uM in radioligand binding assay ([125I]Tyr11-SRIF) in membranes from CHO-K1 cells. It counts as cell membranes. A digest of the protocol: as §1
T4 sequence (P35346 whole entry): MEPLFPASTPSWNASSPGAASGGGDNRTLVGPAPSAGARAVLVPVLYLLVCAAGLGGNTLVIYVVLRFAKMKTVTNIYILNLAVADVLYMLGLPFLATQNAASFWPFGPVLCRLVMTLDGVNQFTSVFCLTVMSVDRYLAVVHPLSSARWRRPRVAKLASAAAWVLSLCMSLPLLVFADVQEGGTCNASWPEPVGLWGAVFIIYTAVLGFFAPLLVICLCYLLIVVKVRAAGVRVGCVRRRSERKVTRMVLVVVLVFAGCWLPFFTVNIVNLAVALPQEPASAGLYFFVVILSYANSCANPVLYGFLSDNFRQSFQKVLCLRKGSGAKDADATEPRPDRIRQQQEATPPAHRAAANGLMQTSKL
Assay [5] concerns the target T5, Somatostatin receptor type 3 (Homo sapiens, UniProt P32745). Description: Inhibition of somatostatin binding to sst3 receptor at 1 uM in radioligand binding assay ([125I]Tyr11-SRIF) in membranes from CHO-K1 cells. It counts as cell membranes. A digest of the protocol: as §1
Assay [6] addresses T1, Somatostatin receptor type 1. Kind of assay: Inhibitory concentration required for somatostatin 1 receptor in radioligand binding assay ([125I]Tyr11-SRIF). A digest of the protocol:
(§2)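 IC50 values were determined by displacement of [125I]-Tyr11-SRIF on membranes from CHO-K1 cells expressing the relevant human sst subtype. Unlabelled SRIF defined nonspecific binding. Bound ligand was separated by rapid filtration on glass-fibre filters pre-soaked in 0.5% PEI. Filters were washed three times with 50 mM Tris-HCl pH 7.4 containing 5 mg/mL BSA and gamma counted.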

In assay [7] the target is T2, Somatostatin receptor type 2. Kind of assay: Inhibitory concentration required for somatostatin 2 receptor in radioligand binding assay ([125I]Tyr11-SRIF). The method, boiled down: as §2
Assay [8] has as its target T5, Somatostatin receptor type 3. Description: Inhibitory concentration required for somatostatin 3 receptor in radioligand binding assay ([125I]Tyr11-SRIF). The method, boiled down:
as §2

Assay [9] addresses T3, Somatostatin receptor type 4. Description: Inhibitory concentration required for somatostatin 4 receptor in radioligand binding assay ([125I]Tyr11-SRIF). The method, boiled down:
as §2

Assay [10] concerns the target T4, Somatostatin receptor type 5. Kind of assay: Inhibitory concentration required for somatostatin 5 receptor in radioligand binding assay ([125I]-Tyr11-SRIF). The method, boiled down:
as §2

As usually defined, the inhibition is the relative decrease from the control value, in per cent. By IC50 is commonly meant the concentration that gives 50% inhibition.

Structures are written as SMILES.

T5 sequence (P32745 whole entry): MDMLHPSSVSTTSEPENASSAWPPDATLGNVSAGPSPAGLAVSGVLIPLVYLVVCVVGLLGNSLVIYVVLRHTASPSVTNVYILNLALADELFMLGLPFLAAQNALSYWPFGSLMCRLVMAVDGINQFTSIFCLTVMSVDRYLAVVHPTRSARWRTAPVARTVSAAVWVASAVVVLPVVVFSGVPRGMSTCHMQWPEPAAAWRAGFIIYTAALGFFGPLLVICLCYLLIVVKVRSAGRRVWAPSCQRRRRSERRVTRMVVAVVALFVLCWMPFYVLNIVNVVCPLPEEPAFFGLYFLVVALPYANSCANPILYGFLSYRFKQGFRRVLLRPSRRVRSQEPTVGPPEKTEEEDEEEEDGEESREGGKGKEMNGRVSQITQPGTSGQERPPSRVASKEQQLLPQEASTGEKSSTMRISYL
T2 sequence (P30874 whole entry): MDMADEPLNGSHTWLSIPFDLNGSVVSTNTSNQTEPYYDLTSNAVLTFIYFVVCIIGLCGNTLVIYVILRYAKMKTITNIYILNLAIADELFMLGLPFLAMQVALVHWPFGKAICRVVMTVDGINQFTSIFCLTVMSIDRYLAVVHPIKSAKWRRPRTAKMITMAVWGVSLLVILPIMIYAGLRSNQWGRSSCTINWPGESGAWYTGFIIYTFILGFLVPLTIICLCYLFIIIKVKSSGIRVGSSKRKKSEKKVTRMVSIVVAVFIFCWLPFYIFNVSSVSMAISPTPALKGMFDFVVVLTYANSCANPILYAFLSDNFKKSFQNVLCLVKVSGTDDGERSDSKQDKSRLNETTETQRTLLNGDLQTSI

For the compound `NCC[C@H]1C[C@@H]2C(=O)N(Cc3cccc4ccccc34)CCS[C@H](Cc3c[nH]c4ccccc34)C(=O)N2C1`, the inhibition in assay [1] is 28%; in assay [2] it was 20%; in [3], 17%; in [4], 50%; in [5] it was 16%.
The corresponding values for `NCC[C@@H]1C[C@@H]2C(=O)N(Cc3cccc4ccccc34)CCS[C@H](Cc3c[nH]c4ccccc34)C(=O)N2C1` are 13%, 7%, 12%, 56% and 19%.
As for `NCCCC1CCCN2C(=O)[C@@H](Cc3c[nH]c4ccccc34)SCCN(Cc3cccc4ccccc34)C(=O)C12` (stereo not given in full), the half-maximal inhibitory concentration (IC50) in assay [6] was determined as 407 nM; in assay [7], 275 nM; in assay [8] it was 1260 nM; in assay [9] it was 41 nM; in [10], 41 nM. For the same compound, the inhibition in assay [1] was 64%; in assay [2] it was 74%; in assay [3], 99%; in [4], 89%; in [5], 44%.
In the case of `NCCCC[C@H]1NC(=O)[C@@H](Cc2c[nH]c3ccccc23)Sc2ccccc2CN(Cc2cccc3ccccc23)C1=O`, the inhibition in assay [1] is 36%; in assay [2], 7%; in assay [3], 41%; in assay [4], 64%; in assay [5], 13%.
Regarding `NCCCC[C@H]1NC(=O)[C@@H](Cc2c[nH]c3ccccc23)SCCN(Cc2cccc3ccccc23)C1=O`, the IC50 came to 501 nM in assay [6]; 1590 nM in [7]; 3090 nM in [8]; 1050 nM in assay [9]; 87 nM in [10]. Also, the inhibition in assay [1] is 64%; in [2] it was 33%; in assay [3] it was 43%; in assay [4] it was 99%; in assay [5], 42%.
